Measurements as given in ChEMBL document CHEMBL1932981, “Synthesis of novel 2, 5-dihydrofuran derivatives and evaluation of their anticancer activity” (Eur J Med Chem, 2012).

Columns and labels:
Assay type in all cases: functional, cell-based; call rule not given here
A549 = experiment: Cytotoxicity against human A549 cells after 24 hrs by MTT assay
How it was run: (§1)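 Cell lines from the Navy Medical College, seeded at 8000 cells/well in 96-well plates. Compounds dissolved in DMSO (stock 10 g/L) and freshly diluted in medium. Dilutions were added in duplicate 24 h after seeding, with incubation continued at 37 °C. Viability read by MTT. IC50 taken as the concentration giving 50% growth inhibition, determined following NCCLS recommendations.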

[1] = Cytotoxicity against human QGY7701 cells after 24 hrs by MTT assay; conditions: QGY7701, 24 h; how it was run: as §1
HeLa = experiment: Cytotoxicity against human HeLa cells after 24 hrs by MTT assay; how it was run: as §1
SW480 = experiment: Cytotoxicity against human SW480 cells after 24 hrs by MTT assay; conditions: SW480, 24 h; how it was run: as §1
[2] = Homo sapiens, A549, 24 h, read-out: IC50
[3] = Homo sapiens, HeLa, 24 h, read-out: IC50

Structure (SMILES) | IC50 (A549; [2]) [µM] | IC50 [1] [µM] | IC50 (HeLa; [3]) [µM] | IC50 (SW480) [µM] | IC50 (A549; a549) | IC50 (HeLa; hela)
C=CC1=C(C(=O)Nc2ccc(C)cc2)C(c2ccc(OC)cc2)OC1 (stereo not given) | > 100 | > 100 | > 100 | > 100 | – | –
C=CC1=C(C(=O)Nc2ccccc2)C(c2ccc(OC)c(OC)c2)OC1 (stereo not given) | > 100 | > 100 | 5.03 | 45.1 | – | –
C=CC1=C(C(=O)O)C(c2ccc(OC)c(OC)c2)OC1 (stereo not given) | > 100 | > 100 | 18 | > 100 | – | –
C=CC1=C(C(=O)N2CCN(c3cccc(OC)c3)CC2)C(c2ccc(OC)cc2)OC1 (stereo not given) | 20.7 | 17.9 | 15.3 | 25 | – | –
C=CC1=C(C(=O)NCCc2cccc(OC)c2)C(c2ccc(OC)cc2)OC1 (stereo not given) | > 100 | > 100 | > 100 | > 100 | – | –
C=CC1=C(C(=O)NCCCCC)C(c2ccc(F)cc2)OC1 (stereo not given) | > 100 | > 100 | > 100 | > 100 | – | –
C=CC1=C(C(=O)NC(C)(C)C)C(c2ccc(Cl)c(Cl)c2)OC1 (stereo not given) | > 100 | > 100 | > 100 | > 100 | – | –
C=CC1=C(C(=O)NCCc2ccc(F)cc2)C(c2ccc(OC)cc2)OC1 (stereo not given) | > 100 | > 100 | > 100 | > 100 | – | –
C=CC1=C(C(=O)Nc2ccc(OCC)cc2)C(c2ccc(F)cc2)OC1 (stereo not given) | – | 61.6 | > 100 | > 100 | Not Active | –
C=CC1=C(C(=O)NCc2ccc(C)cc2)C(c2ccc(OC)cc2)OC1 (stereo not given) | > 100 | 43.1 | 15.8 | 31.7 | – | –
C=CC1=C(C(=O)O)C(c2ccc(Cl)c(Cl)c2)OC1 (stereo not given) | > 100 | > 100 | 10.3 | > 100 | – | –
C=CC1=C(C(=O)NC2CCCCC2)C(c2ccc(OC)c(OC)c2)OC1 (stereo not given) | > 100 | 7.49 | 5.54 | 19.1 | – | –
C=CC1=C(C(=O)NCCc2ccccc2F)C(c2ccc(OC)cc2)OC1 (stereo not given) | > 100 | > 100 | 37.5 | > 100 | – | –
C=CC1=C(C(=O)NCCCCC)C(c2ccc(OC)cc2)OC1 (stereo not given) | 36.5 | > 100 | > 100 | > 100 | – | –
C=CC1=C(C(=O)N2CCN(c3cccc(C)c3C)CC2)C(c2ccc(OC)cc2)OC1 (stereo not given) | 10.3 | > 100 | > 100 | 44.1 | – | –
C=CC1=C(C(=O)Nc2ccccc2)C(c2ccc(Cl)c(Cl)c2)OC1 (stereo not given) | > 100 | > 100 | > 100 | > 100 | – | –
C=CC1=C(C(=O)NCCC)C(c2ccc(Cl)c(Cl)c2)OC1 (stereo not given) | > 100 | 31.3 | > 100 | > 100 | – | –
C=CC1=C(C(=O)O)C(c2ccc(F)cc2)OC1 (stereo not given) | > 100 | > 100 | 67.4 | > 100 | – | –
C=CC1=C(C(=O)NC2CCCCC2)C(c2ccc(F)cc2)OC1 (stereo not given) | > 100 | 40.5 | > 100 | > 100 | – | –
C=CC1=C(C(=O)Nc2ccccc2)C(c2ccc(F)cc2)OC1 (stereo not given) | > 100 | 46.7 | > 100 | > 100 | – | –

Structure (SMILES) | IC50 (A549; [2]) [µM] | IC50 [1] [µM] | IC50 (HeLa; [3]) [µM] | IC50 (SW480) [µM] | IC50 (A549; a549) | IC50 (HeLa; hela)
C=CC1=C(C(=O)NCCc2ccc(F)cc2)C(c2ccc(F)cc2)OC1 (stereo not given) | > 100 | 29.7 | > 100 | 36 | – | –
C=CC1=C(C(=O)Nc2ccccc2OC)C(c2ccc(OC)cc2)OC1 (stereo not given) | > 100 | > 100 | > 100 | > 100 | – | –
C=CC1=C(C(=O)Nc2ccccc2OC)C(c2ccc(F)cc2)OC1 (stereo not given) | > 100 | 52.8 | > 100 | > 100 | – | –
C=CC1=C(C(=O)Nc2ccc(OCC)cc2)C(c2ccc(OC)cc2)OC1 (stereo not given) | 17.6 | > 100 | > 100 | > 100 | – | –
C=CC1=C(C(=O)NCC(C)C)C(c2ccc(OC)cc2)OC1 (stereo not given) | > 100 | > 100 | > 100 | > 100 | – | –
C=CC1=C(C(=O)NC2CCCCC2)C(c2ccc(OC)cc2)OC1 (stereo not given) | > 100 | > 100 | 24.8 | > 100 | – | –
C=CC1=C(C(=O)NCc2ccccc2F)C(c2ccc(OC)cc2)OC1 (stereo not given) | > 100 | > 100 | > 100 | > 100 | – | –
C=CC1=C(C(=O)NCCC)C(c2ccc(F)cc2)OC1 (stereo not given) | > 100 | > 100 | > 100 | > 100 | – | –
O=c1[nH]cc(F)c(=O)[nH]1 [FLUOROURACIL] | – | 14.3 | 16.3 | 15.7 | – | –
C=CC1=C(C(=O)NCCc2cccc(F)c2)C(c2ccc(F)cc2)OC1 (stereo not given) | > 100 | 59.8 | > 100 | > 100 | – | –
C=CC1=C(C(=O)NC(C)(C)C)C(c2ccc(F)cc2)OC1 (stereo not given) | > 100 | > 100 | > 100 | > 100 | – | –
C=CC1=C(C(=O)NCc2ccccc2)C(c2ccc(F)cc2)OC1 (stereo not given) | > 100 | 67.6 | > 100 | > 100 | – | –
C=CC1=C(C(=O)NCc2ccc(C)cc2)C(c2ccc(F)cc2)OC1 (stereo not given) | > 100 | 62.1 | > 100 | > 100 | – | –
C=CC1=C(C(=O)O)C(c2ccc(OC)cc2)OC1 (stereo not given) | > 100 | > 100 | 44.3 | > 100 | – | –
C=CC1=C(C(=O)NCc2ccccc2F)C(c2ccc(F)cc2)OC1 (stereo not given) | > 100 | 51.4 | > 100 | > 100 | – | –
C=CC1=C(C(=O)Nc2ccc(C)cc2)C(c2ccc(F)cc2)OC1 (stereo not given) | > 100 | 59.2 | > 100 | > 100 | – | –
C=CC1=C(C(=O)NCc2ccc(Cl)cc2)C(c2ccc(F)cc2)OC1 (stereo not given) | > 100 | 36.9 | > 100 | > 100 | – | –
C=CC1=C(C(=O)Nc2cccc(C)c2)C(c2ccc(F)cc2)OC1 (stereo not given) | > 100 | 56.4 | – | > 100 | – | Not Active
C=CC1=C(C(=O)NCCC)C(c2ccc(OC)cc2)OC1 (stereo not given) | > 100 | > 100 | 14 | > 100 | – | –
C=CC1=C(C(=O)NCC(C)C)C(c2ccc(Cl)c(Cl)c2)OC1 (stereo not given) | > 100 | > 100 | 60.1 | > 100 | – | –

Structure (SMILES) | IC50 (A549; [2]) [µM] | IC50 [1] [µM] | IC50 (HeLa; [3]) [µM] | IC50 (SW480) [µM] | IC50 (A549; a549) | IC50 (HeLa; hela)
C=CC1=C(C(=O)NCc2ccc(Cl)cc2)C(c2ccc(OC)c(OC)c2)OC1 (stereo not given) | > 100 | > 100 | > 100 | > 100 | – | –
C=CC1=C(C(=O)NCCc2cccc(OC)c2)C(c2ccc(F)cc2)OC1 (stereo not given) | > 100 | 87.2 | – | > 100 | – | Not Active
C=CC1=C(C(=O)NCc2ccc(Cl)cc2)C(c2ccc(OC)cc2)OC1 (stereo not given) | > 100 | > 100 | > 100 | > 100 | – | –
C=CC1=C(C(=O)NCc2ccccc2)C(c2ccc(Cl)c(Cl)c2)OC1 (stereo not given) | > 100 | > 100 | > 100 | > 100 | – | –
C=CC1=C(C(=O)Nc2ccccc2OC)C(c2ccc(Cl)c(Cl)c2)OC1 (stereo not given) | > 100 | > 100 | > 100 | > 100 | – | –
C=CC1=C(C(=O)N2CCN(c3ccccc3Cl)CC2)C(c2ccc(OC)cc2)OC1 (stereo not given) | 35.3 | > 100 | > 100 | 13.1 | – | –
C=CC1=C(C(=O)NCc2ccccc2)C(c2ccc(OC)c(OC)c2)OC1 (stereo not given) | > 100 | > 100 | > 100 | > 100 | – | –
C=CC1=C(C(=O)NC(C)(C)C)C(c2ccc(OC)cc2)OC1 (stereo not given) | > 100 | > 100 | > 100 | > 100 | – | –
C=CC1=C(C(=O)NCc2ccccc2)C(c2ccc(OC)cc2)OC1 (stereo not given) | > 100 | > 100 | > 100 | 39.5 | – | –
C=CC1=C(C(=O)NCCCCC)C(c2ccc(Cl)c(Cl)c2)OC1 (stereo not given) | > 100 | > 100 | > 100 | 27.5 | – | –
C=CC1=C(C(=O)N2CCN(c3ccccc3OC)CC2)C(c2ccc(OC)cc2)OC1 (stereo not given) | 23 | 23.6 | > 100 | > 100 | – | –
C=CC1=C(C(=O)NCC(C)C)C(c2ccc(F)cc2)OC1 (stereo not given) | > 100 | > 100 | > 100 | > 100 | – | –
C=CC1=C(C(=O)Nc2cccc(C)c2)C(c2ccc(OC)cc2)OC1 (stereo not given) | > 100 | > 100 | > 100 | > 100 | – | –
C=CC1=C(C(=O)N2CCN(c3cccc(Cl)c3Cl)CC2)C(c2ccc(OC)cc2)OC1 (stereo not given) | 8.86 | 4.96 | 4 | 29.2 | – | –
C=CC1=C(C(=O)NCCC)C(c2ccc(OC)c(OC)c2)OC1 (stereo not given) | > 100 | > 100 | > 100 | > 100 | – | –
C=CC1=C(C(=O)NCCc2ccccc2F)C(c2ccc(F)cc2)OC1 (stereo not given) | > 100 | 35.1 | > 100 | > 100 | – | –
C=CC1=C(C(=O)Nc2ccccc2)C(c2ccc(OC)cc2)OC1 (stereo not given) | > 100 | > 100 | > 100 | > 100 | – | –
C=CC1=C(C(=O)NCc2ccc(OC)c(OC)c2)C(c2ccc(OC)cc2)OC1 (stereo not given) | > 100 | > 100 | > 100 | 13.5 | – | –
COc1cccc2c1C(=O)c1c(O)c3c(c(O)c1C2=O)C[C@@](O)(C(=O)CO)C[C@@H]3O[C@H]1C[C@H](N)[C@H](O)[C@H](C)O1 [DOXORUBICIN] | 6.61 | 8.65 | 1.12 | 65.2 | – | –
